The record followed here is ChEMBL document CHEMBL2034977, “Discovery of CX-6258. A Potent, Selective, and Orally Efficacious pan-Pim Kinases Inhibitor” (ACS Med Chem Lett, 2012).

Format in all cases: ADME, organism-based
Data set [1] is described as follows: AUC (0 to 24 hrs) in po dosed mouse. The arrangement: time < 24 hr, route oral. The following applies: plasma. The essentials: (§1)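 Mouse pharmacokinetics after IV and oral dosing. Vehicle D5W. Clearance, volume of distribution, half-life, AUC over 0−24 h and oral bioavailability were derived. Each value is the average of four animals.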
Data set [2] is described as follows: Oral bioavailability in mouse. The following applies: in vivo. The method, boiled down:
as §1

Data set [3] is filed under the species Mus musculus. The data set can be described thus: Drug metabolism in mouse assessed as formation of 3-((5-(3-(1,4-diazepane-1-carbonyl)phenyl)furan-2-yl)methylene)-5-chloroindolin-2-one. The following applies: in vivo.
Data set [4] in a line: Volume of distribution in iv dosed mouse. Conditions: in vivo; call rule not given here. The essentials: as §1
Data set [5] in a line: Half life in iv dosed mouse. The following applies: in vivo. The method, boiled down: as §1
Data set [6] in a line: Clearance in iv dosed mouse. Conditions: in vivo. The essentials: as §1

As to `CN1CCCN(C(=O)c2cccc(-c3ccc(/C=C4/C(=O)Nc5ccc(Cl)cc54)o3)c2)CC1`, the AUC(0-t) at 24 h in data set [1] was 1020 ng·h/mL. This compound also displayed a bioavailability in data set [2] of 23%. In addition, the Drug metabolism result in data set [3] was “Active”. The compound also came in with a Vd in data set [4] of 85 L/kg. The same compound had a half-life in data set [5] of 27 h. The compound further gave a clearance in data set [6] of 35 mL/min/kg.
